For test [1] the following is noted: read-out: Kd for Ca^2+; cited from earlier work.
A further test deals with CaM34 (Rattus norvegicus, UniProt P0DP29, D130A/D94A). As to the kind of experiment: Stopped-flow Ca^2+ dissociation kinetics of CaM34. It counts as binding. The following applies: mean ± SD of 3-8 experiments; for amplitude 2 (relative quin-2 fluorescence change), CaM34: as koff2, CaM34, 22 °C. The gist of the method:
(§1)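 Rat His-CaM (2 μM) with 20 μM CaCl2, alone or with 2 μM synthetic AC1 or AC8 CaMBD peptide, is mixed 1:1 with 150 μM quin-2. These are pre-mix concentrations. Buffer is 20 mM MOPS pH 7.4, 100 mM KCl, 1 mM MgCl2, at 22 °C. Quin-2 fluorescence is read with excitation at 334 nm and a 405 nm cutoff filter. Five to eight runs are averaged and fit single- or double-exponentially. A relative amplitude of 0.03 equals one Ca2+. Values are mean ± SD of ≥3 averages.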

A further test addresses CaMWT (Rattus norvegicus, UniProt P0DP29). As to the kind of experiment: Stopped-flow Ca^2+ dissociation kinetics of CaMWT. In kind it is binding. The following applies: for number of Ca^2+ ions released, phase 1, CaMWT / number of Ca^2+ ions released, phase 2, CaMWT: 0.03 relative amplitude = one Ca^2+ ion; for amplitude 1 (relative quin-2 fluorescence change), CaMWT: as koff1, CaMWT; for amplitude 1 (relative quin-2 fluorescence change), CaMWT / amplitude 2 (relative quin-2 fluorescence change), CaMWT: mean ± SD of 3-8 experiments; for amplitude 2 (relative quin-2 fluorescence change), CaMWT: as koff2, CaMWT. The gist of the method: as §1

A further test concerns the target CaM12 (Rattus norvegicus, UniProt P0DP29, D21A/D57A). As to the kind of experiment: Stopped-flow Ca^2+ dissociation kinetics of CaM12. It counts as binding. The following applies: for amplitude 1 (relative quin-2 fluorescence change), CaM12: as koff1, CaM12, 22 °C; for amplitude 1 (relative quin-2 fluorescence change), CaM12 / amplitude 2 (relative quin-2 fluorescence change), CaM12: mean ± SD of 3-8 experiments; for amplitude 2 (relative quin-2 fluorescence change), CaM12: as koff2, CaM12, 22 °C. The gist of the method:
as §1

Setting [2] is: CaM12 with peptide, single-exponential fit, 22 °C, n = 3.

These results are taken from PMC3466776 (Biochemistry, 2012).

One may read the Kd as the equilibrium constant for the complex coming apart.

Regarding `COc1cc(N(CC(=O)O)CC(=O)O)c2nc(COc3cc(C)ccc3N(CC(=O)O)CC(=O)O)ccc2c1` [quin-2], the dissociation constant (Kd) in test [1] was roughly 60 nM.

Regarding GSRPQRLLWQTAVRHITEQRFIHGH [AC8-Nt], at CaM34, the “amplitude 2 (relative quin-2 fluorescence change), CaM34” value came to 0.027 ± 0.004. Also, at CaMWT (22 °C), the “number of Ca^2+ ions released, phase 1, CaMWT” value (“number … phase 1, CaMWT” for short) is on record as 1; the “number of Ca^2+ ions released, phase 2, CaMWT” value (“number … phase 2, CaMWT” below) came to 1; the “amplitude 1 (relative quin-2 fluorescence change), CaMWT” value is listed as 0.029 ± 0.008; the “amplitude 2 (relative quin-2 fluorescence change), CaMWT” value is 0.027 ± 0.007. In addition, the “total Ca^2+ released in measurable phases, CaMWT” value (shortened to “total Ca^2+ released”) on CaMWT (CaMWT with peptide, 22 °C) amounted to 2 mol. At CaM12, the “amplitude 1 (relative quin-2 fluorescence change), CaM12” value is reported as 0.017 ± 0.002 and the “amplitude 2 (relative quin-2 fluorescence change), CaM12” value is listed as 0.022 ± 0.06.

In the case of IKPAKRMKFKTVCYLLVQLMHCRKMFKA [AC1-C1b], the “amplitude 2 (relative quin-2 fluorescence change), CaM34” value on CaM34 amounted to 0.032 ± 0.007. For the same compound, on CaMWT (22 °C), the “number … phase 1, CaMWT” value amounted to 2; the “number … phase 2, CaMWT” value was determined as 1; the “amplitude 1 (relative quin-2 fluorescence change), CaMWT” value is recorded as 0.053 ± 0.001; the “amplitude 2 (relative quin-2 fluorescence change), CaMWT” value is 0.024 ± 0.006. Besides, on CaMWT (CaMWT with peptide, 22 °C), the “total Ca^2+ released” value is on record as 3 mol. In addition, at CaM12, the “amplitude 1 (relative quin-2 fluorescence change), CaM12” value came to 0.022 ± 0.010 and the “amplitude 2 (relative quin-2 fluorescence change), CaM12” value is on record as 0.012 ± 0.003.

For the compound YSLAAVVLGLVQSLNRQRQKQLLNE [AC8-C2b], the “amplitude 1 (relative quin-2 fluorescence change), CaM34” value at CaM34 (as koff1, CaM34, 22 °C) came to 0.049 ± 0.006. Further, at CaMWT (22 °C), the “number … phase 1, CaMWT” value was found to be 2; the “number … phase 2, CaMWT” value is reported as 2; the “amplitude 1 (relative quin-2 fluorescence change), CaMWT” value amounted to 0.054 ± 0.006; the “amplitude 2 (relative quin-2 fluorescence change), CaMWT” value worked out at 0.053 ± 0.010. Moreover, on CaMWT (CaMWT with peptide, 22 °C), the “total Ca^2+ released” value was “four” and the “total relative amplitude, CaMWT” value is roughly 0.12. For the same compound, the “reduction of Ca^2+ dissociation speed, C-lobe” value on CaMWT (if slower release from both lobes, C-lobe) came to 5 fold. At CaMWT (if slower release from both lobes, N-lobe), the “reduction of Ca^2+ dissociation speed, N-lobe” value is recorded as greater than 60 fold. For the same compound, on CaM12 (setting [2]), the “amplitude, single-exponential fit, CaM12” value was 0.054 ± 0.004 and the “rate constant, single-exponential fit, CaM12” value is on record as 7.0 ± 1.3 s^–1. In addition, on CaM12, the “amplitude 1 (relative quin-2 fluorescence change), CaM12” value amounted to 0.043 ± 0.007 and the “amplitude 2 (relative quin-2 fluorescence change), CaM12” value came to 0.021 ± 0.001.
